Results published in ChEMBL document CHEMBL4145677, “Insights into the Mechanism of Antimicrobial Activity of Seven-Residue Peptides” (J Med Chem, 2018).
The source made the active and inactive calls. The rule behind the calls is not given here.

Tests used:
Escherichia coli [1] = assay: Antimicrobial activity against Escherichia coli DH5[alpha] incubated for 4 hrs by microdilution broth assay; format: functional
In short: (§1)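 Bacteria grown in nutrient broth at 310K. Mid-log cells washed thrice and resuspended in 10 mM phosphate buffer pH 7.4 at 10^5 CFU/mL. Exposed to peptide 1–100 µM for 4 h at 310K, then medium added and grown overnight with shaking. Growth read at A630, normalized to 10 µM polymyxin B control. MIC90% is the concentration giving 90% growth inhibition; triplicates.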

Pseudomonas aeruginosa = assay: Antimicrobial activity against Pseudomonas aeruginosa incubated for 4 hrs by microdilution broth assay; format: functional; in short: as §1
Klebsiella pneumoniae = assay: Antimicrobial activity against Klebsiella pneumoniae incubated for 4 hrs by microdilution broth assay; format: functional; in short: as §1
Salmonella typhi = assay: Antimicrobial activity against Salmonella typhi Ty2 incubated for 4 hrs by microdilution broth assay; format: functional, Salmonella enterica subsp. enterica serovar Typhi str. Ty2; details: Salmonella enterica
Staphylococcus aureus = assay: Antimicrobial activity against Staphylococcus aureus incubated for 4 hrs by microdilution broth assay; format: functional; in short: as §1
Candida albicans [2] = assay: Antimicrobial activity against Candida albicans incubated for 4 hrs by microdilution broth assay; format: functional
In short: as §1, with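 “Yeasts” for “Bacteria”, “YPDU” for “nutrient broth”, “301K.” for “310K.”, “301K,” for “310K,”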

Cryptococcus neoformans [3] = assay: Antimicrobial activity against Cryptococcus neoformans var. grubii incubated for 4 hrs by microdilution broth assay; format: functional
In short: as §1, with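 “Yeasts” for “Bacteria”, “YPDU” for “nutrient broth”, “301K.” for “310K.”, “301K,” for “310K,”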

Candida albicans [4] = assay: Antimicrobial activity against Candida albicans assessed as induction of microbial killing in presence of 150 mM NaCl measured after overnight recovery by microdilution broth assay; format: functional
In short: (§2)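 Washed mid-log cells in 10 mM phosphate buffer pH 7.4 with 150 mM NaCl, 10^5 CFU/mL; C. albicans grown in YPDU. Peptide 1–100 µM, 4 h at 301K, then medium added and grown overnight with shaking; A630 read. Polymyxin B 10 µM positive control; percent killing reported as MIC50%; triplicates.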

Cryptococcus neoformans [5] = assay: Antimicrobial activity against Cryptococcus neoformans var. grubii assessed as induction of microbial killing in presence of 150 mM NaCl measured after overnight recovery by microdilution broth assay; format: functional; in short: as §2
Erythrocyte = assay: Hemolytic activity in human erythrocytes at 1 to 200 uM after 4 hrs by; format: ADME, cell-based
In short: (§3)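 Fresh EDTA-anticoagulated human blood; erythrocytes washed thrice in PBS pH 7.4, 2×10^8 cells/mL, mixed with equal volume of peptide up to 200 µM, shaken at 310K for 1 h and 4 h. Supernatant absorbance at 414 nm measured, normalized to 2% Triton X-100 as 100% lysis; triplicates.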

[6] = Hemolytic activity in human erythrocytes assessed as heme release at 1 to 200 uM after 4 hrs by; format: ADME, cell-based, Erythrocyte; details: read-out: Activity; in short: as §3
HEK293 [7] = assay: Toxicity in HEK293 cells assessed as reduction in cell viability at 2 to 100 uM incubated for 24 hrs by MTT assay; format: cell-based; details: human, hek293, 24 h
In short: (§4)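 HEK-293 cells kept in DMEM with 10% FBS and 1% penicillin/streptomycin, 310K, 5% CO2. Seeded at 10^4 cells/well and grown overnight, then exposed to peptide 0–100 µM for 24 h. MTT at 0.3 mg/mL for 3 h, formazan dissolved in DMSO, read at 570 nm; triplicates.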

HEK293 [8] = assay: Toxicity in HEK293 cells assessed as reduction in cell viability at =>100 uM incubated for 24 hrs by MTT assay; format: cell-based; details: human, hek293, 24 h; in short: as §4
Lipid bilayer [9] = assay: Induction of cell permeabilization in calcein-entrapped 3:1 DOPE/DOPG large unilamellar vesicles by calcein leakage assay
In short: (§5)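 LUVs of DOPE/DOPG 3:1 loaded with 70 mM calcein in 10 mM Tris pH 7.4, extruded through 100-nm filters, free dye removed by spin column. Liposomes at 20 µM in 10 mM Tris, 100 mM NaCl pH 7.4, 298K. Peptide added stepwise; emission at 520 nm read 5 min after each addition. Leakage = (F−Fo)/(FT−Fo)×100, with 0.1% Triton X-100 as FT; triplicates.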

Lipid bilayer [10] = assay: Induction of cell permeabilization in calcein-entrapped 3:1 DOPE/DOPG large unilamellar vesicles at 30 uM by calcein leakage assay; in short: as §5
Lipid bilayer [11] = assay: Induction of cell permeabilization in calcein-entrapped 3:1 DOPE/DOPG large unilamellar vesicles at 1 to 50 uM by calcein leakage assay; in short: as §5
Escherichia coli [12] = assay: Induction of bacteriolysis in Escherichia coli DH5[alpha] assessed as induction of cell wall shrinkage at 1 to 5 times MIC90 by scanning electron microscopy; format: functional, organism-based
Escherichia coli [13] = assay: Induction of bacteriolysis in Escherichia coli DH5[alpha] assessed as induction of intracellular material leakage at 1 to 5 times MIC90 by scanning electron microscopy; format: functional, organism-based
Escherichia coli [14] = assay: Induction of bacteriolysis in Escherichia coli DH5[alpha] assessed as induction of distorted cell morphology at 1 times MIC90 by scanning electron microscopy; format: functional, organism-based
Escherichia coli [15] = assay: Induction of bacteriolysis in Escherichia coli DH5[alpha] assessed as induction of dents and membrane blebbing at 1 times MIC90 by scanning electron microscopy; format: functional, organism-based
Escherichia coli [16] = assay: Induction of bacteriolysis in Escherichia coli DH5[alpha] assessed as induction of non-uniform cell debris with leaked intracellular material at 5 times MIC90 by scanning electron microscopy; format: functional, organism-based
Cryptococcus neoformans [17] = assay: Induction of cell membrane permeabilization in Cryptococcus neoformans var. grubii at 0.5 mM by […] cell NMR spectroscopy; format: functional, organism-based
Cryptococcus neoformans [18] = assay: Induction of cell death in Cryptococcus neoformans var. grubii at 0.5 mM after 1 hr by […] cell NMR spectroscopy; format: functional, organism-based
Cryptococcus neoformans [19] = assay: Induction of cell membrane permeabilization in Cryptococcus neoformans var. grubii assessed as release of metabolites at 0.5 mM by […] cell NMR spectroscopy; format: functional, organism-based
[20] = Binding affinity to SDS by circular dichroism spectroscopy
In short: (§6)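 Far-UV CD, 250–190 nm, 1-mm quartz cuvette, 100 nm/min, 0.5 nm interval, 3 scans averaged, 298K. Peptide at 25 µM final in deionized water or with 30 mM SDS or DPC micelles.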

[21] = Binding affinity to DPC micelle by circular dichroism spectroscopy; in short: as §6
[22] = Binding affinity to d25-SDS micelles by 1H NMR spectroscopy
[23] = Binding affinity to SDS micelle in presence of MnCl2 by PRE NMR spectroscopy
[24] = Binding affinity to DPC micelle in presence of MnCl2 by PRE NMR spectroscopy
Lipid bilayer [25] = assay: Induction of cell permeabilization in calcein-entrapped 3:1 DOPE/DOPG large unilamellar vesicles at 50 uM measured over period of 7200 secs by calcein leakage assay
In short: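 Calcein-loaded 3:1 DOPE/DOPG LUVs, 20 µM in 10 mM Tris, 100 mM NaCl pH 7.4, exposed to 50 µM peptide. Emission at 520 nm followed over time at 298K, with a liposome-only control monitored for 2 h.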

Escherichia coli [26] = assay: Induction of bacteriolysis in Escherichia coli DH5[alpha] assessed as induction of morphological changes at 100 uM by scanning electron microscopy; format: functional, organism-based
Cryptococcus neoformans [27] = assay: Induction of cell membrane permeabilization in Cryptococcus neoformans var. grubii at 0.5 mM after 2 hrs by […] cell NMR spectroscopy; format: functional, organism-based
Cryptococcus neoformans [28] = assay: Induction of cell death in Cryptococcus neoformans var. grubii at 0.5 mM after 2 hrs by […] cell NMR spectroscopy; format: functional, organism-based
Cryptococcus neoformans [29] = assay: Induction of cell membrane permeabilization in Cryptococcus neoformans var. grubii assessed as release of metabolites at 0.5 mM after 2 hrs by […] cell NMR spectroscopy; format: functional, organism-based

Substance | MIC90 (Escherichia coli [1]) | MIC90 (Pseudomonas aeruginosa) | MIC90 (Klebsiella pneumoniae) | MIC90 (Salmonella typhi) | MIC90 (Staphylococcus aureus) | MIC90 (Candida albicans [2]) | MIC90 (Cryptococcus neoformans [3]) | MIC50 (Candida albicans [4]) | MIC50 (Cryptococcus neoformans [5]) | Activity (Erythrocyte) | hemolysis at 4 h, up to 200 µM [6] | Activity (HEK293 [7]) | Activity (HEK293 [8]) | Activity (Lipid bilayer [9]) | Activity (Lipid bilayer [10]) | Activity (Lipid bilayer [11]) | Activity (Escherichia coli [12]) | Activity (Escherichia coli [13]) | Activity (Escherichia coli [14]) | Activity (Escherichia coli [15]) | other results
H-LKWLKKL-NH2 | 50 µM | 50 µM | 50 µM | 15 µM | 50 µM | 50 µM | 25 µM | 50 µM | 50 µM | Non-Toxic | < 10% | Non-Toxic | < 10% | Dose-dependent effect | 27% | 37% | Active | Active | Active | Active | Activity (Escherichia coli [16]): Active; Activity (Cryptococcus neoformans [17]): Active; Activity (Cryptococcus neoformans [18]): Active; Activity (Cryptococcus neoformans [19]): Active; Activity [20]: inactive; Activity [21]: inactive; Activity [22]: Active; Activity [23]: Active; Activity [24]: inactive
H-LRWLRRL-NH2 | 10 µM | 10 µM | 15 µM | 7.5 µM | 50 µM | 50 µM | 15 µM | 25 µM | 25 µM | Non-Toxic | < 10% | Non-Toxic | < 10% | Dose-dependent effect | 45% | 57% | Active | Active | Active | Active | Activity (Lipid bilayer [25]): Active; Activity (Escherichia coli [16]): Active; Activity (Cryptococcus neoformans [17]): Active; Activity (Cryptococcus neoformans [18]): Active; Activity (Cryptococcus neoformans [19]): Active; Activity [20]: inactive; Activity [21]: inactive; Activity [22]: Active; Activity [23]: inactive; Activity [24]: inactive
H-LKLLRKL-OH |  |  |  |  |  |  |  |  |  |  |  |  |  |  |  |  |  |  |  |  | Activity (Escherichia coli [26]): inactive; Activity (Cryptococcus neoformans [27]): inactive; Activity (Cryptococcus neoformans [28]): inactive; Activity (Cryptococcus neoformans [29]): inactive
